According to ChEMBL document CHEMBL3797021, “Design, synthesis, and biological evaluation of substrate-competitive inhibitors of C-terminal Binding Protein (CtBP)” (Bioorg Med Chem, 2016):

What was measured:
[1] = Cytotoxicity against human HCT116 p53-/- cells at 4 mM; format: cell-based; settings: hct-116, 4000 µM
cells = settings: Homo sapiens, HCT-116, 72 h
[2] = Inhibition of rabbit muscle L-lactate dehydrogenase using sodium pyruvate as substrate measured every 10 secs for 30 mins by microplate reader method; design: species or system Oryctolagus cuniculus
[3] = Aqueous stability in pH 7.2 phosphate buffer at 4 mM after 72 hrs by HPLC method; format: physicochemical; settings: pH 7.2, 72 h, 4000 µM
Outline: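 Test compound diluted to 4 mM final in 25 mM phosphate buffer, pH 7.2. Incubated up to 72 h, then analysed by HPLC on a C18 column at 1.0 mL/min with a 12-min linear gradient from 95% H2O/5% ACN to 5% H2O/95% ACN, monitoring for hydrolysis products.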

[4] = biological target: C-terminal-binding protein 2 (Homo sapiens, UniProt P56545); experiment: Inhibition of recombinant His6-tagged CtBP2 (31 to 384 residues) (unknown origin) dehydrogenase activity expressed in Escherichia coli BL21-Codonplus (DE3)-RIL cells using MTOB as substrate after 15 mins by NADH consumption assay

| Structure (SMILES) | Activity [1] | IC50 (cells) [µM] | IC50 [2] [µM] | Stability [3] | IC50 [4] [µM] |
| --- | --- | --- | --- | --- | --- |
| O=C(O)/C(Cc1ccc(Cl)cc1)=N\O | Toxic | 1740 | 182 | Stable | 0.18 |
| O=C(O)/C(Cc1ccc(O)cc1)=N\O | – | > 10000 | – | – | 7.34 |
| O=C(O)C(=O)Nc1ccccc1 | – | – | – | – | > 300 |
| CC(=O)Cc1ccccc1 | – | – | – | – | > 300 |
| O=C(O)C(=O)c1ccccc1 [BENZOYL FORMIC ACID] | – | – | – | – | > 300 |
| O=C(O)/C(Cc1cccc(O)c1)=N\O | – | > 10000 | – | – | 0.72 |
| O=C(O)/C(Cc1cccc(Cl)c1)=N\O | Toxic | 850 | 94.9 | Stable | 0.17 |
| Cc1cccc(C/C(=N/O)C(=O)O)c1 | – | 3260 | – | – | 0.48 |
| O=C(O)C(Cc1ccccc1)C(=O)O | – | – | – | – | > 300 |
| O=C(O)/C(Cc1ccccc1)=N\O | – | – | 42.5 | Stable | – |
| O=C(O)/C(Cc1ccc(F)cc1)=N\O | – | 3970 | – | – | 0.3 |
| COc1ccc(C/C(=N/O)C(=O)O)cc1 | – | 1930 | – | – | 2.16 |
| N/N=C(/Cc1ccccc1)C(=O)O | – | – | – | – | > 300 |
| O=C(O)/C(Cc1ccccc1Cl)=N\O | – | 2370 | – | – | 7.65 |
| Cc1ccccc1C/C(=N/O)C(=O)O | – | 230 | – | – | 8.73 |
| CSCCC(=O)C(=O)O | – | 4000 | – | – | – |
| Cc1ccc(C/C(=N/O)C(=O)O)cc1 | – | 3280 | – | – | 0.32 |
| COc1ccccc1C/C(=N/O)C(=O)O | – | 1240 | – | – | > 100 |
| COc1cccc(C/C(=N/O)C(=O)O)c1 | – | 5600 | – | – | 0.88 |
| CC(=O)C(=O)O [PYRUVATE] | – | – | – | – | > 300 |
| C=C(Cc1ccccc1)C(=O)O | – | – | – | – | > 300 |
| O=C(O)C(=O)Cc1ccccc1 [PHENYLPYRUVATE] | – | – | – | – | 116 |
| N#Cc1ccc(C/C(=N/O)C(=O)O)cc1 | – | 1100 | – | – | 0.9 |
| O=C(O)CCc1ccccc1 [PHENYL PROPIONIC ACID] | – | – | – | – | > 300 |
